Screens deposited in PubChem BioAssay by several laboratories.
Rows were chosen to be rich in hits. Some 2.5% of all compounds tested hit in one or more screens of this group.
TRPC6 act = activates the mouse TRPC6 cation channel. Q61143. HEK293-TRPC6 membrane potential dye fluorescence; hits give high values. B-score at 10 µM. actives 0.13% (n = 310,000). AID 2550;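 active = B-score of the integrated fluorescence ratio above library mean plus 3 SD, and starting fluorescence ratio within library mean plus 5 SD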;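 note: higher score means more depolarization so channel activation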
TRPC4 inh = TRPC4 (mouse) channel inhibition; Q9QUQ5; HEK293 TRPC4beta/mu-opioid, DAMGO-evoked Fluo4 calcium flux; hits give low values; B-score at 10 µM; AID 2247; actives 0.39% (n = 300,000);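 active = B-score over 3 SD under the library average, no early fluorescence shift, positive overall ratio signal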
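Assay system: HEK293 cells with stable TRPC4beta plus mu-opioid receptor expression; Probe or stimulus: DAMGO in two steps, submaximal then maximal; Dosing: single-point compound dosing; Measured by: Fluo4 calcium-dye fluorescence, kinetic read; Read-out basis: B score from integrated Fluo4 fluorescence ratio.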
TRPC4 agonist = opens the mouse TRPC4 cation channel; actives 0.49% (n = 310,000); AID 2237; HEK293 TRPC4beta/mu-opioid, Fluo4 calcium fluorescence; hits give high values; B-score at 10 µM;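 active = B-score above 5 SD of library B-scores, and initial fluorescence ratio not above library mean plus 5 SD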;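 note: positive B-score marks a calcium rise read as TRPC4 activation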
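System – HEK293 cells stably co-expressing mouse TRPC4beta and mu-opioid receptor · Signal – Fluo4 calcium-sensitive dye fluorescence, kinetic, 1 Hz baseline · Benchmarks – buffer (low) and maximal DAMGO (high) · Read-out – B score of integrated fluorescence ratio per well · Incubation – dye loading 45 min room temperature, 110 s kinetic read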
Pemphigus Ab inh = inhibitors of pemphigus antibody binding to human desmoglein-3. AID 588358. DSG3-coupled beads, scFv-anti-DSG3-GFP binding, flow cytometry; hits give low values. actives 0.48% (n = 310,000). P32926. binding (percent of control), % at 10 µM;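 active = binding more than 3 SD below its plate's average and above zero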;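 note: hits lower antibody fragment binding to DSG3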
Target sequence (P32926 whole entry, looked up, the tested form may be a part): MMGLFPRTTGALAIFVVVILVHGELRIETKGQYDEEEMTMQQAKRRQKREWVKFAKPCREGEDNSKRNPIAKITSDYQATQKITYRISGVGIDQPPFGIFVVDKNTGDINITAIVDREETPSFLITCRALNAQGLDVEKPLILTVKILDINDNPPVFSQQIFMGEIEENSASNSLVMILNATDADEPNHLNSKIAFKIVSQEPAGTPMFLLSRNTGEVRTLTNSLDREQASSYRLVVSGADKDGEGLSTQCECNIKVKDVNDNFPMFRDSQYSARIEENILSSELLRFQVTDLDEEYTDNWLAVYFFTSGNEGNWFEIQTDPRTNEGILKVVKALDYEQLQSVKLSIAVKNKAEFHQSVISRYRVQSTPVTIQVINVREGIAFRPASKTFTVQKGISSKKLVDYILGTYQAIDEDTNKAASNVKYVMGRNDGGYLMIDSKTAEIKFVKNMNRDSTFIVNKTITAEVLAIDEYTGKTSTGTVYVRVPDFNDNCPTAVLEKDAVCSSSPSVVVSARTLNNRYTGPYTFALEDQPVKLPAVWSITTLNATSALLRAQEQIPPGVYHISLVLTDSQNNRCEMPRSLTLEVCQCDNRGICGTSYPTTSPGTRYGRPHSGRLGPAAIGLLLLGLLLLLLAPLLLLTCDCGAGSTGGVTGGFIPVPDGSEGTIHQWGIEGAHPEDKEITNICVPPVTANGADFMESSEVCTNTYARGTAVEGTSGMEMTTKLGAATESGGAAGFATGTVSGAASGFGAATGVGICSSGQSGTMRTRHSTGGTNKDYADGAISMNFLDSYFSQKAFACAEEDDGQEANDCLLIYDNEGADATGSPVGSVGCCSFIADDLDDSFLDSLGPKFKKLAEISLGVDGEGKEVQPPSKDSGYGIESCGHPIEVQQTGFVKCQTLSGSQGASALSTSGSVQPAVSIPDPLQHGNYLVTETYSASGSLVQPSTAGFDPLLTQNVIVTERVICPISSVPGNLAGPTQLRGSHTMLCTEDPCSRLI
TRPC4 potent = TRPC4 (mouse) allosteric potentiation; Q9QUQ5; HEK293 TRPC4beta/mu-opioid, DAMGO EC20, Fluo-4 Ca2+ flux; hits give high values; B-score at 10 µM; actives 0.42% (n = 310,000); AID 2227;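 active = B-score of calcium response area above 5 SD of library B-scores, with initial fluorescence ratio within 5 SD of library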;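 note: B-score of integrated fluorescence ratio over time as area under calcium response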
TRPC6 inh = mouse TRPC6 channel inhibition; Q61143; actives 1.1% (n = 310,000); B-score at 10 µM; HEK293-TRPC6, membrane potential dye, ACh-evoked depolarization; hits give low values; AID 2553;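 active = B-score under library mean minus 3 SD, initial fluorescence not abnormally high, positive integrated signal ratio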;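 note: B-score derived from integrated fluorescence ratio over the kinetic read; more negative B-score means stronger inhibition of depolarization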
TRPC4 sel inh 2 = second check of whether TRPC6 inhibitors also affect mouse TRPC4; shares compounds with TRPC6 inh; HEK293 TRPC4/MOR, membrane potential dye fluorescence; channel activated by saturating DAMGO dose; inhibition, % at 10 µM; actives 42% (n = 920);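 active = compounds whose fluorescence signal differed from control wells by over 3 SD, either direction, in both duplicate plates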
TRPC4 spec = selectivity of TRPC6 inhibitors: effect on mouse TRPC4 | actives 61% (n = 920) | HEK293 TRPC4/mu-opioid, membrane potential fluorescence | shares compounds with TRPC6 inh | activity change, negative = inhibition, % at 10 µM | AID 2777;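 active = rise or fall in signal beyond 3 SD of buffer-only wells in both replicate plates, either sign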;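 note: integrated kinetic ratio of fluorescence range over baseline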
HEK293 MPD ctr 2-1 = second check of TRPC6 inhibitor effects in parental HEK293 cells; signal change vs control, % at 10 µM; actives 31% (n = 920); shares compounds with TRPC6 inh; parental HEK293 membrane potential dye fluorescence; maximal acetylcholine challenge after compound addition;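 active = membrane potential signal moving either way by over 3 SD of the maximum-effect control, in both duplicate plates, meaning non-specific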
HEK293 MPD ctr-1 = checks TRPC6 inhibitor effects in parental HEK293 cells; shares compounds with TRPC6 inh; parental HEK293 membrane potential dye fluorescence; membrane potential signal change, % at 10 µM; actives 60% (n = 920); AID 2780;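 active = membrane potential signal shifting up or down by more than 3 SD of buffer-only wells, on both duplicate plates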
HEK293 MPD ctr-2 = checks TRPC6 modulator effects in parental HEK293 cells | AID 488924 | membrane potential dye fluorescence | shares compounds with TRPC6 inh | actives 51% (n = 2,400) | membrane potential signal change, % at 10 µM;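 active = membrane potential signal moves up or down beyond 5 SD from buffer-only wells, on both duplicate plates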
HEK293 MPD ctr 2-2 = second counter-screen for TRPC6 modulators: effect in parental HEK293 cells. inhibition, % at 10 µM. shares compounds with TRPC6 inh. actives 14% (n = 2,400). membrane potential dye fluorescence; after compound, maximal acetylcholine stimulation. AID 488926;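 active = membrane potential signal drops by more than 5 SD from the mean control signal, in both duplicate plates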;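 note: plate controls were acetylcholine ECmax control wells for no effect and buffer only wells for full effect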
TRPC4/MOR mod = selectivity of TRPC6 modulators against mouse TRPC4 | HEK293 TRPC4/mu-opioid, membrane potential fluorescence | shares compounds with TRPC6 inh | percent change from control (negative = decrease, positive = increase), % at 10 µM | actives 69% (n = 2,400) | AID 488927;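 active = membrane potential signal moved up or down beyond 5 SD of buffer control wells, in both duplicate plates, actives on both sides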;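 note: plate controls were assay buffer wells for no effect and DAMGO maximal-effect wells for full effect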
TRPC4/MOR inh 2 = mouse TRPC4 off-target activity of TRPC6 modulators, second screen | shares compounds with TRPC6 inh | HEK293 TRPC4/mu-opioid, membrane potential dye fluorescence; stimulated with maximal-effect DAMGO | inhibition, % at 10 µM | actives 55% (n = 2,400);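 active = drop in membrane potential signal beyond 5 SD of the control wells in both duplicate plates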;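 note: TRPC4 counter screen for TRPC6 hits run under conditions tuned for TRPC6 not TRPC4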
TRPC6 block conf = mouse TRPC6 inhibitor confirmation | shares compounds with TRPC6 inh | actives 43% (n = 3,300) | inhibition, % at 10 µM | HEK293-TRPC6, membrane potential dye, ACh-evoked depolarization;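 active = fluorescence ratio falls more than 5 SD below the full-stimulation control mean, in both duplicate runs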;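 note: integrated fluorescence ratio of peak minus minimum over baseline after agonist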
TRPC6 act confirm = mouse TRPC6 activator confirmation | shares compounds with TRPC6 inh | activation, % at 10 µM | actives 11% (n = 2,800) | HEK293-TRPC6 membrane potential dye fluorescence, FDSS;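 active = ratio signal rise beyond 5 SD above unstimulated control wells' mean, seen in both duplicate runs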;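 note: plate controls were buffer EC0 wells for no effect and acetylcholine ECmax response for full effect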
Numbers without * were called inactive; i = inactive; . = not tested or not shown; + = active, no number.

SMILES	TRPC6 act	TRPC4 inh	TRPC4 agonist	Pemphigus Ab inh	TRPC4 potent	TRPC6 inh	HEK293 MPD ctr-2	HEK293 MPD ctr 2-2	TRPC4/MOR mod	TRPC4/MOR inh 2	TRPC6 block conf	TRPC6 act confirm	others
Cc1ccc(-n2nnnc2CNC(=O)c2ccc3c(c2)OCO3)cc1C	i	i	i	102	i	-8.1*	i	95%*	19%*	i	80%*	i
Cc1ccc(OCCCCNC2CCCC(C)C2C)c(C)c1 (configuration not stated)	13*	i	i	103	i	-5.7*	348%*	i	102%*	51%*	i	119%*
OCC[C@@H]1C[C@@H](O)[C@H](O)[C@]2(CCCO2)O1	i	i	i	103	i	i	.	.	.	.	.	.
CCc1ccc(OCC2NCCc3cc(OC)c(OC)cc32)cc1 (configuration not stated)	i	i	i	82	i	-5.8*	i	i	i	46%*	i	i
O=C1c2ccccc2C(=O)c2c(Nc3ccc(CCO)cc3)ccc(O)c21	i	i	i	96	i	-5.2*	i	i	-9.0%*	42%*	i	i
COc1ccc(NC(=O)CCC(=O)c2ccc(C(C)C)cc2)cc1	i	i	i	111	i	i	.	.	.	.	.	.
COc1ccc(C2(C)NC(=O)N(CC(=O)Nc3cccnc3Cl)C2=O)cc1 (configuration not stated)	i	i	i	99	i	i	.	.	.	.	.	.
CC(=O)Nc1ccc(S(=O)(=O)N2CCCN(c3nc(C)cc(C)c3C#N)CC2)cc1	i	i	i	117	i	i	.	.	.	.	.	.
Cc1ccc2nc(CSc3nnc(-c4ccco4)o3)cc(=O)n2c1	i	i	i	.	i	-5.3*	i	i	i	i	i	.
COC(=O)c1ccc(COC(=O)CNC(=O)c2cccs2)cc1	i	i	i	100	i	-6.2*	i	i	-8.0%*	i	i	i
Cc1cc(C)cc(-n2c(C)c3c(C)nnc(C)c3c2C)c1	i	i	i	128	i	-7.6*	.	.	.	.	i	i	TRPC4 sel inh 2=54%*;TRPC4 spec=-19%*;HEK293 MPD ctr 2-1=i;HEK293 MPD ctr-1=-216%*
CC1(NC(=O)CCc2nc3sc4c(c3c(=O)[nH]2)CCCC4)CCS(=O)(=O)C1 (configuration not stated)	i	i	i	99	i	i	.	.	.	.	.	.
Cn1nc(C(F)(F)F)c(-c2ccc(Br)cc2)c1NC(=O)Nc1ccc(F)cc1F	i	i	i	112	i	i	.	.	.	.	.	.
COc1ccc(CCn2c(=N)c(C(=O)NCCN3CCOCC3)cc3c(=O)n4cccc(C)c4nc32)cc1OC	i	i	i	104	i	i	.	.	.	.	.	.
CC(=O)NCCc1nc2ccccc2n1Cc1cc(C)ccc1C	i	i	i	97	i	-5.1*	i	i	17%*	i	i	i
O=[N+]([O-])c1cccc(C(=Nc2cccc(Cl)c2)NO)c1	i	i	i	108	i	-8.8*	.	.	.	.	i	i	TRPC4 sel inh 2=i;TRPC4 spec=i;HEK293 MPD ctr 2-1=i;HEK293 MPD ctr-1=i
O=C(COc1ccccc1)NC1CCCCCCC1	i	i	i	.	39*	-6*	102%*	i	77%*	i	i	.
CCOC(=O)c1c(C)n(C)c2ccc(OC)c(NC(=O)CN3CCN(Cc4ccccc4)CC3)c12	i	i	i	107	i	-5.7*	i	i	8.5%*	39%*	i	i
CCOC(=O)c1ccc2nc(C)c3c(c2c1)OC(C)C3 (configuration not stated)	i	i	i	103	i	-5.2*	-112%*	i	-13%*	i	i	i
CCCc1nc(SCC(=O)NCC2CCCO2)c2c(=O)n(C)c(=O)n(C)c2n1 (configuration not stated)	i	i	i	110	i	i	.	.	.	.	.	.
O=C(CC(Nc1ccc(F)cc1)C(=O)OCC(=O)c1cccs1)c1ccccc1 (configuration not stated)	i	i	i	99	i	i	.	.	.	.	.	.
Cc1cc(N2CCCC2)nc2ccc(NC(=S)NCCCOC(C)C)cc12	i	i	i	83	i	-7.1*	-126%*	i	-22%*	46%*	42%*	i
CC1CCN(C2=C(NS(=O)(=O)c3ccccc3)C(=O)c3ccccc3C2=O)CC1	i	i	i	97	i	-7.7*	i	i	-27%*	82%*	i	i
Cc1c(C)n(Cc2ccccc2)c2ncnc(NN)c12	i	i	i	101	i	i	.	.	.	.	.	.
